Results from ChEMBL document CHEMBL3774372, “Design, physico-chemical properties and biological evaluation of some new N-[(phenoxy)alkyl]- and N-{2-[2-(phenoxy)ethoxy]ethyl}aminoalkanols as anticonvulsant agents” (Bioorg Med Chem, 2016).
The source made the active and inactive calls.

Assays:
Mus musculus [1] = assay: Neurotoxicity in mouse at 300 mg/kg, ip after 0.5 hrs by rotarod test; format: toxicity, organism-based; conditions: in vivo
Procedure, shortened: (§1)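 Mice were dosed ip with compound suspended in 0.5% methylcellulose. Rotarod: a 1 in. knurled rod turning at 6 rpm. Neurotoxicity was scored as failure to stay on the rod for at least 1 min in each of three trials. Results are given as the number of animals affected out of the number tested.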

Mus musculus [2] = assay: Neurotoxicity in mouse at 30 mg/kg, ip after 4 hrs by rotarod test; format: toxicity, organism-based; conditions: in vivo; procedure, shortened: as §1
Mus musculus [3] = assay: Neurotoxicity in mouse at 100 mg/kg, ip after 4 hrs by rotarod test; format: toxicity, organism-based; conditions: in vivo; procedure, shortened: as §1
Mus musculus [4] = assay: Anticonvulsant activity in mouse assessed as protection against maximal electric shock-induced seizures at 100 mg/kg, ip measured after 0.5 hrs; format: functional, organism-based
Procedure, shortened: (§2)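 Mice dosed ip with suspension in 0.5% methylcellulose; maximal electroshock applied at the listed time after dosing. Protection = abolition of hindlimb tonic extension component of seizure; reported as animals protected/animals tested.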

Mus musculus [5] = assay: Anticonvulsant activity in mouse assessed as protection against maximal electric shock-induced seizures at 100 mg/kg, ip measured after 4 hrs; format: functional, organism-based; procedure, shortened: as §2
Mus musculus [6] = assay: Anticonvulsant activity in mouse assessed as protection against subcutaneous pentylenetetrazol-induced seizures at 100 mg/kg, ip measured after 0.5 hrs; format: functional, organism-based
Procedure, shortened: (§3)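 Mice dosed ip as 0.5% methylcellulose suspension; pentylenetetrazole 85 mg/kg in 0.9% NaCl injected subcutaneously into posterior midline, animals watched at least 30 min. Protection = no threshold seizure (single clonic spasm episode lasting ≥5 s); scored protected/tested.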

Mus musculus [7] = assay: Anticonvulsant activity in mouse assessed as protection against subcutaneous pentylenetetrazol-induced seizures at 30 mg/kg, ip measured after 4 hrs; format: functional, organism-based; procedure, shortened: as §3
Mus musculus [8] = assay: Anticonvulsant activity in mouse assessed as protection against subcutaneous pentylenetetrazol-induced seizures at 100 mg/kg, ip measured after 4 hrs; format: functional, organism-based; procedure, shortened: as §3
Mus musculus [9] = assay: Anticonvulsant activity in mouse assessed as protection against maximal electric shock-induced seizures at 30 mg/kg, ip measured after 4 hrs; format: functional, organism-based; procedure, shortened: as §2
Mus musculus [10] = assay: Anticonvulsant activity in mouse assessed as protection against maximal electric shock-induced seizures at 30 mg/kg, ip measured after 0.5 hrs; format: functional, organism-based; procedure, shortened: as §2
Mus musculus [11] = assay: Anticonvulsant activity in mouse assessed as protection against subcutaneous pentylenetetrazol-induced seizures at 30 mg/kg, ip measured after 0.5 hrs; format: functional, organism-based; procedure, shortened: as §3
Mus musculus [12] = assay: Neurotoxicity in mouse at 30 mg/kg, ip after 0.5 hrs by rotarod test; format: toxicity, organism-based; conditions: in vivo; procedure, shortened: as §1
Vibrio harveyi [13] = assay: Mutagenicity in Vibrio harveyi BB7X assessed as number of colonies after 48 hrs (reference value: 15 to 16 no_unit); format: ADME, organism-based; conditions: in vivo
Procedure, shortened: (§4)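 Vibrio harveyi mutagenicity test: test compound was added to exponentially growing cultures (A600 = 0.1, 30 °C) and grown to OD600 0.3–0.4. Then 5 × 10^6 cells were plated on BOSS agar with neomycin (final 100 µg/mL) and incubated 48 h at 30 °C. Neomycin-resistant colonies were counted. Triplicate; controls were water, DMSO and NQNO 40 ng/mL.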

Vibrio harveyi [14] = assay: Mutagenicity in Vibrio harveyi BB7 assessed as number of colonies after 48 hrs (reference value: 13 to 14 no_unit); format: ADME, organism-based; conditions: in vivo; procedure, shortened: as §4
Vibrio harveyi [15] = assay: Mutagenicity in Vibrio harveyi BB7M assessed as number of colonies after 48 hrs (reference value: 13 to 14 no_unit); format: ADME, organism-based; conditions: in vivo; procedure, shortened: as §4
Vibrio harveyi [16] = assay: Mutagenicity in Vibrio harveyi BB7XM assessed as number of colonies after 48 hrs (reference value: 14 no_unit); format: ADME, organism-based; conditions: in vivo; procedure, shortened: as §4
Rattus norvegicus [17] = assay: Neurotoxicity in rat at 30 mg/kg, po after 0.5 hrs by rotarod test; format: toxicity, organism-based; conditions: in vivo
Rattus norvegicus [18] = assay: Neurotoxicity in rat at 30 mg/kg, po after 1 hr by rotarod test; format: toxicity, organism-based; conditions: in vivo
Rattus norvegicus [19] = assay: Neurotoxicity in rat at 30 mg/kg, po after 2 hrs by rotarod test; format: toxicity, organism-based; conditions: in vivo
Rattus norvegicus [20] = assay: Anticonvulsant activity in rat assessed as protection against maximal electric shock-induced seizures at 30 mg/kg, po measured after 0.5 hrs; format: functional, organism-based
Procedure, shortened: (§5)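 Rats dosed ip or orally as 0.5% methylcellulose suspension; maximal electroshock at listed time. Protection = abolition of hindlimb tonic extension; 4 rats per group, scored protected/tested.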

Mus musculus [21] = assay: Neurotoxicity in mouse at 100 mg/kg, ip after 0.5 hrs by rotarod test; format: toxicity, organism-based; conditions: in vivo; procedure, shortened: as §1
Rattus norvegicus [22] = assay: Neurotoxicity in rat at 30 mg/kg, po after 4 hrs by rotarod test; format: toxicity, organism-based; conditions: in vivo
Rattus norvegicus [23] = assay: Anticonvulsant activity in rat assessed as protection against maximal electric shock-induced seizures at 30 mg/kg, po measured after 1 hr; format: functional, organism-based; procedure, shortened: as §5
Rattus norvegicus [24] = assay: Neurotoxicity in rat at 30 mg/kg, po after […] by rotarod test; format: toxicity, organism-based; conditions: in vivo
Mus musculus [25] = assay: Anticonvulsant activity in mouse assessed as protection against maximal electric shock-induced seizures at 3 mg/kg, ip measured after 0.5 hrs; format: functional, organism-based; procedure, shortened: as §2
Rattus norvegicus [26] = assay: Anticonvulsant activity in rat assessed as protection against maximal electric shock-induced seizures at 30 mg/kg, po measured after 2 hrs; format: functional, organism-based; procedure, shortened: as §5
Vibrio harveyi [27] = assay: Antimutagenic activity against Vibrio harveyi BB7 assessed as inhibition of NQNO-induced mutagenicity after 48 hrs; format: functional
Procedure, shortened: (§6)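 V. harveyi cultures grown exponentially to A600 0.1 at 30 °C, exposed to test compound for 15 min, then to NQNO, and grown on to A600 0.3–0.4. 5 × 10⁶ cells plated on BOSS agar with neomycin (100, final). Neomycin-resistant colonies counted after 48 h at 30 °C. Result given as % inhibition of NQNO mutagenicity; three independent repeats.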

Vibrio harveyi [28] = assay: Antimutagenic activity against Vibrio harveyi BB7M assessed as inhibition of NQNO-induced mutagenicity after 48 hrs; format: functional; procedure, shortened: as §6
Vibrio harveyi [29] = assay: Antimutagenic activity against Vibrio harveyi BB7XM assessed as inhibition of NQNO-induced mutagenicity after 48 hrs; format: functional; procedure, shortened: as §6
Vibrio harveyi [30] = assay: Antimutagenic activity against Vibrio harveyi BB7X assessed as inhibition of NQNO-induced mutagenicity after 48 hrs; format: functional; procedure, shortened: as §6
Rattus norvegicus [31] = assay: Anticonvulsant activity in rat assessed as protection against maximal electric shock-induced seizures at 30 mg/kg, po measured after […]; format: functional, organism-based

Compound	Activity (Mus musculus [1])	Activity (Mus musculus [2])	Activity (Mus musculus [3])	Activity (Mus musculus [4])	Activity (Mus musculus [5])	Activity (Mus musculus [6])	Activity (Mus musculus [7])	Activity (Mus musculus [8])	Activity (Mus musculus [9])	Activity (Mus musculus [10])	Activity (Mus musculus [11])	Activity (Mus musculus [12])	Activity (Vibrio harveyi [13])	Activity (Vibrio harveyi [14])	Activity (Vibrio harveyi [15])	Activity (Vibrio harveyi [16])	Activity (Mus musculus [21])	also measured
Cc1cccc(OCCNC(C)(C)CO)c1C	Toxic	Non-toxic	Non-toxic	Active	inactive	inactive	inactive	inactive	inactive	inactive	inactive	Non-toxic						
Cc1ccc(OCCN[C@H](C)CO)c(C)c1													17	22	26	23		
Cc1cc(C)c(OCCN[C@@H]2CCCC[C@H]2O)c(C)c1 (racemic)	Toxic	Non-toxic	Non-toxic		inactive		inactive	inactive	inactive	Active	inactive	Non-toxic					Toxic	Activity (Rattus norvegicus [17]): Non-toxic; Activity (Rattus norvegicus [18]): Non-toxic; Activity (Rattus norvegicus [19]): Non-toxic; Activity (Rattus norvegicus [20]): inactive; Activity (Rattus norvegicus [22]): Non-toxic; Activity (Rattus norvegicus [23]): inactive; Activity (Rattus norvegicus [24]): Non-toxic; Activity (Mus musculus [25]): inactive; Activity (Rattus norvegicus [26]): inactive
Cc1cccc(OCCCNC(C)CO)c1C (stereo not drawn)	Toxic	Non-toxic	Non-toxic	Active	inactive	inactive	inactive	inactive	inactive	inactive	inactive	Non-toxic					Toxic	
CCC(CO)NCCOc1cccc(C)c1C (stereo not drawn)		Non-toxic	Non-toxic	Active	inactive	inactive	inactive	inactive	inactive	inactive	inactive	Non-toxic					Toxic	
Cc1cccc(C)c1OCCOCCN1CCC(O)CC1	Toxic	Non-toxic	Non-toxic		inactive		inactive	inactive	inactive	inactive	inactive	Non-toxic	16	22	18	26		inhibition (INH) (Vibrio harveyi [27]): 84%; inhibition (INH) (Vibrio harveyi [28]): 34%; inhibition (INH) (Vibrio harveyi [29]): 26%; inhibition (INH) (Vibrio harveyi [30]): 12%
Cc1cc(C)c(OCCN[C@H]2CC[C@H](O)CC2)c(C)c1	Toxic	Non-toxic	Non-toxic	Active	inactive	inactive	inactive		inactive	inactive	inactive	Non-toxic						Activity (Rattus norvegicus [17]): Non-toxic; Activity (Rattus norvegicus [18]): Non-toxic; Activity (Rattus norvegicus [19]): Non-toxic; Activity (Rattus norvegicus [20]): inactive; Activity (Rattus norvegicus [22]): Non-toxic; Activity (Rattus norvegicus [31]): inactive; Activity (Rattus norvegicus [23]): inactive; Activity (Rattus norvegicus [24]): Non-toxic; Activity (Rattus norvegicus [26]): inactive
Cc1cccc(OCCOCCN[C@H]2CC[C@H](O)CC2)c1C													27	22	25	20		
CCC(CO)NCCCOc1cccc(C)c1C (stereo not drawn)	Toxic	Non-toxic	Non-toxic	Active	inactive	inactive	inactive	inactive	inactive	inactive	inactive	Non-toxic					Toxic	
Cc1cccc(OCCNC(C)CO)c1C (stereo not drawn)	Toxic	Non-toxic	Non-toxic	Active	inactive	inactive	inactive	inactive	inactive	inactive	inactive	Non-toxic						
